Assay results from ChEMBL document CHEMBL4513216, “Probing the Open Global Health Chemical Diversity Library for Multistage-Active Starting Points for Next-Generation Antimalarials” (ACS Infect Dis, 2020).

Assay: Toxicity liver stage against HepG2, at 10uM
Type: cell-based
Parameters: test concentration 10 uM, cell line HepG2-A16-CD81EGFP
Conditions: human, HepG2-A16-CD81EGFP cells; read-out: INHIBITION
In short: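 Uninfected HepG2-A16-CD81EGFP cells, 3 × 10^3 per well, 1536-well, plated on prespotted compound at 10 μM final, parasite-free screening media added to match infected plates; puromycin 10 μM positive, DMSO 0.5% negative; run in parallel with 48 h PbLuc assay at 37 °C, 5% CO2; viability by CellTiter-Glo luminescence, normalized to controls.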

Compound `COCCNC(=O)[C@H]1C[C@@H]2CCN(c3ccccc3)C[C@H]2O1` has a cytotoxicity at 10 µM of 2.78%.
Work on `CCc1cnc(C)nc1NC(C)C(=O)Nc1cc(F)ccc1C` (stereo not given) yielded a cytotoxicity at 10 µM of -0.682%.
`O=c1c2sccc2nc2n1CCN(Cc1ccc(F)c(F)c1)CC2` showed a cytotoxicity at 10 µM of -26%.
`CN(C)C(=O)N1CCN(C(=O)c2cccc(Cl)c2)CC2(CNC(=O)C2)C1` (stereo not given) showed a cytotoxicity at 10 µM of 7.61%.
In the case of `COC(C)(C)CNC(=O)N(C)Cc1nc(-c2ccccc2)c[nH]1`, the cytotoxicity at 10 µM is reported as 8.07%.
With `CCS(=O)(=O)CCNC(=O)c1cc2n(n1)CCCO2` the cytotoxicity at 10 µM was -8.81%.
Compound `Cc1noc(C)c1CN1CCn2c(COC(C)C)nnc2C1` has a cytotoxicity at 10 µM of -113%.
In the case of `CCSc1ncc(CN(Cc2cnn(C)c2)CC(C)C)cn1`, the cytotoxicity at 10 µM is reported as -7.53%.
Work on `CCCn1ccc2cc(NC(=O)NCCn3cnnc3CC)ccc21` yielded a cytotoxicity at 10 µM of 2.47%.
In the case of `CCOC(=O)c1n[nH]cc1CN1CCOC(Cc2ccc(F)cc2)C1` (stereo not given), the cytotoxicity at 10 µM is reported as -3.92%.
`CCCn1nnc(NCc2cc(Br)cc(Br)c2OC)n1` gave a cytotoxicity at 10 µM of 12.6%.
With `CCCS(=O)(=O)CCN1CCN(C(C#N)c2ccccc2)CC1` (stereo not given) the cytotoxicity at 10 µM was -5.02%.
Work on `Cc1c(NC(C)C(C)C)cccc1C(=O)NCc1cnn(C)c1` (stereo not given) yielded a cytotoxicity at 10 µM of 27%.
For `Cc1ccc(C(=O)N2CCN(C(=O)C(C)n3ccnc3)CC2)cc1F` (stereo not given), the cytotoxicity at 10 µM was 3.72%.
With `CC(NS(=O)(=O)N(C)C)c1cccc(-n2cccn2)c1` (stereo not given) the cytotoxicity at 10 µM was -1.46%.
With `Cn1cc(CN2CCC3(CC2)C(=O)Nc2ccccc23)cn1` the cytotoxicity at 10 µM was 0.134%.
Work on `Cc1noc(C)c1CN1C[C@@H]2CN(C(=O)c3cscn3)C[C@@H]2C1` yielded a cytotoxicity at 10 µM of -3.09%.
With `CCN(C)S(=O)(=O)NCC1(c2ccccc2Br)CC1` the cytotoxicity at 10 µM was 1.22%.
`CCOc1ncccc1CNC(=O)N1CCCC1c1ccsc1` (stereo not given) showed a cytotoxicity at 10 µM of -7.69%.
`O=C(O)C1(Cc2cccc(-c3cccs3)c2)CCCNC1` (stereo not given) showed a cytotoxicity at 10 µM of 4.43%.
For `CC(C)(C)c1nccc(N2CCCCC2CCNS(C)(=O)=O)n1` (stereo not given), the cytotoxicity at 10 µM was 8.83%.
For `c1ccc(CN(Cc2cccc3cnccc23)CC2CCCO2)nc1` (stereo not given), the cytotoxicity at 10 µM was -5.68%.
With `Cc1cc2c(=O)n3c(nc2s1)CCN(Cc1cnc(C(C)C)nc1)CC3` the cytotoxicity at 10 µM was 10.5%.
Compound `CN(C)C(=O)CCS(=O)(=O)Cc1coc(-c2ccc(F)cc2)n1` has a cytotoxicity at 10 µM of -2.26%.
Work on `CCOc1c(Cl)cccc1NCc1cc(C)on1` yielded a cytotoxicity at 10 µM of 1.04%.
`O=C1CSc2ccc(C(=O)N3CCCC(n4ccnc4)C3)cc2N1` (stereo not given) showed a cytotoxicity at 10 µM of -8.44%.
`CC(C)C1CCCN1CCCc1nc(-c2cccs2)no1` (stereo not given) showed a cytotoxicity at 10 µM of -16%.
`O=C(CNC(=O)c1cnc2ccccc2c1O)NCCn1ccnc1` showed a cytotoxicity at 10 µM of -3.02%.
With `c1cnc(NCc2nnn3c2CN(Cc2ccco2)CCC3)nc1` the cytotoxicity at 10 µM was 9.08%.
For `O=C(Nc1ccc2c(ccn2CCN2CCOCC2)c1)c1ccncc1`, the cytotoxicity at 10 µM was -2.9%.
`CCc1ccc(CN2CCC3(CC2)CNC(=O)CO3)o1` gave a cytotoxicity at 10 µM of -16.5%.
Compound `CCN(CC)Cc1cc(C(=O)N2CC(C)(C)[C@@](C)(O)C2)c(C)o1` has a cytotoxicity at 10 µM of 1.07%.
`Cc1nn(C)c(C)c1C1CCCN1C(=O)c1ccc2c(c1)OCCO2` (stereo not given) gave a cytotoxicity at 10 µM of -10.6%.
`CCOCc1nc(N2CCCC2)sc1C(=O)NCCC(=O)OCC` gave a cytotoxicity at 10 µM of -3.66%.
Compound `O=C1CC(NS(=O)(=O)c2ccccc2)CN1Cc1ccccc1` (stereo not given) has a cytotoxicity at 10 µM of 6.89%.
Compound `O=C(c1ccc[nH]1)N1C[C@@H]2CC[C@H]1CN(C1Cc3ccccc3C1)C2` has a cytotoxicity at 10 µM of -1.85%.
`COCC1CN(C(=O)c2ccco2)Cc2nccn2C1` (stereo not given) gave a cytotoxicity at 10 µM of -107%.
Compound `CCCN1CCC(CC(=O)NCc2cc(C)nn2C)CC1` has a cytotoxicity at 10 µM of -12.4%.
`Cc1nn(CCn2ccnc2-c2cc3n(n2)CCCNC3)c(C)c1Cl` showed a cytotoxicity at 10 µM of -8.52%.
For `O=C(c1ccc2[nH]nnc2c1)N1CCC(Nc2cccnn2)CC1`, the cytotoxicity at 10 µM was -1.49%.
With `O=S(=O)(NCc1ccccc1Cn1cncn1)N1CCCCC1` the cytotoxicity at 10 µM was 2.6%.
In the case of `Cc1cnc(CNC(=O)N(Cc2ccccc2)CC(C)(C)O)s1`, the cytotoxicity at 10 µM is reported as -3.22%.
With `CCOC1CCCN(C(=O)CCOc2ccc(C)cc2OC)C1` (stereo not given) the cytotoxicity at 10 µM was -9.22%.
With `Cc1cn2c(n1)CCC(NC(=O)c1nc(C)ncc1Cl)C2` (stereo not given) the cytotoxicity at 10 µM was -3.13%.
`Nc1cc2c(nn1)CCN(C(=O)c1ccc(Oc3cccnc3)cc1)C2` gave a cytotoxicity at 10 µM of 6.27%.
Work on `CC(=O)c1ccc(-n2c(C)cn(CCC#N)c2=O)cc1` yielded a cytotoxicity at 10 µM of 19.3%.
Work on `Cc1ccc(C(C)(C)CNC(=O)NC(C)Cn2cncn2)cc1` (stereo not given) yielded a cytotoxicity at 10 µM of 3.09%.
Work on `Cc1c(CN2CC[C@@H](N3CCC(O)CC3)[C@H](O)C2)[nH]c2ccc(Cl)cc12` yielded a cytotoxicity at 10 µM of -3.96%.
Compound `Cn1cc(N2CCCC(Nc3ccc4c(c3)NC(=O)CC4)C2=O)cn1` (stereo not given) has a cytotoxicity at 10 µM of -1.61%.
Compound `NC1(c2nc(-c3ccccc3)cc(=O)[nH]2)CCCC1` has a cytotoxicity at 10 µM of 1.47%.
`COCCNC(=O)CN1CC=C(n2c(C)nc(=O)c3ccccc32)CC1` showed a cytotoxicity at 10 µM of -5.45%.
For `C=C(C)COc1ccccc1CNC(CC)c1ccnn1C` (stereo not given), the cytotoxicity at 10 µM was -4.7%.
For `O=C(CN1CCC(c2ccnn2CCO)CC1)NCc1ccco1`, the cytotoxicity at 10 µM was 1.68%.
With `N#CCCn1nc(C(F)(F)F)c2c1CCCC2` the cytotoxicity at 10 µM was -11.9%.
For `CCN(c1cc(C)cc(C)c1)S(=O)(=O)c1cc(C(=O)O)cs1`, the cytotoxicity at 10 µM was -1.92%.
